Reference: ChEMBL document CHEMBL2375244 (J Med Chem, 2013)
Values belong to the compound of their own block, whether it stands above or below them.

Key:
[1] = biological target: T1, CDK2/Cyclin A2 (Homo sapiens, UniProt P24941); assay: Inhibition of human CDK2/Cyclin A2 using PKTPKKAKKL as substrate by fluorescence assay; assay type: protein-complex assay
[2] = tested on: BT-549; assay: Cytotoxicity against human BT549 cells after 72 hrs by resazurin/resorufin-based fluorescence assay; assay type: functional, cell-based; settings: BT-549, 72 h
Procedure, shortened: (§1)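 CellTiter-Blue viability: 1200 cells per well seeded, incubated overnight at 37 °C, 5% CO₂; drugs serially diluted 2:3 in medium, four replicate wells per concentration plus four diluent-only control wells; 72 h exposure; resazurin reduction to resorufin read by fluorescence (579 nm ex/584 nm em). IC50 is the average of three data sets, each using nine concentrations between 0.004 μM and 12.5 μM.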

[3] = Cytotoxicity against human RPMI18226 cells after 72 hrs by resazurin/resorufin-based fluorescence assay; assay type: functional, cell-based; settings: RPMI18226, 72 h
[4] = tested on: SW872; assay: Cytotoxicity against human SW872 cells after 72 hrs by resazurin/resorufin-based fluorescence assay; assay type: functional, cell-based; settings: SW872, 72 h
[5] = tested on: MCF7; assay: Cytotoxicity against human MCF7 cells after 72 hrs by resazurin/resorufin-based fluorescence assay; assay type: functional, cell-based; settings: MCF7, 72 h
[6] = tested on: HOS-TE85; assay: Cytotoxicity against human MNNG-HOS cells after 72 hrs by resazurin/resorufin-based fluorescence assay; assay type: functional, cell-based; settings: HOS-TE85, 72 h
[7] = Cytotoxicity against human MDA-MB-436 cells after 72 hrs by resazurin/resorufin-based fluorescence assay; assay type: functional, cell-based; settings: MDA-MB-436, 72 h
[8] = tested on: U-266; assay: Cytotoxicity against human U266 cells after 72 hrs by resazurin/resorufin-based fluorescence assay; assay type: functional, cell-based; settings: U-266, 72 h
[9] = Cytotoxicity against human NCI-H929 cells after 72 hrs by resazurin/resorufin-based fluorescence assay; assay type: functional, cell-based; settings: NCI-H929, 72 h
[10] = tested on: MDA-MB-231; assay: Cytotoxicity against human MDA-MB-231 cells after 72 hrs by resazurin/resorufin-based fluorescence assay; assay type: functional, cell-based; settings: MDA-MB-231, 72 h
[11] = tested on: SK-UT-1; assay: Cytotoxicity against human SK-UT-1 cells after 72 hrs by resazurin/resorufin-based fluorescence assay; assay type: functional, cell-based; settings: SK-UT-1, 72 h
[12] = tested on: T47D; assay: Cytotoxicity against human T47D cells after 72 hrs by resazurin/resorufin-based fluorescence assay; assay type: functional, cell-based
[13] = tested on: SK-ES1; assay: Cytotoxicity against human SK-ES-1 cells after 72 hrs by resazurin/resorufin-based fluorescence assay; assay type: functional, cell-based; settings: SK-ES1, 72 h
[14] = tested on: A673; assay: Cytotoxicity against human A673 cells after 72 hrs by resazurin/resorufin-based fluorescence assay; assay type: functional, cell-based; settings: A673, 72 h
[15] = tested on: SK-BR-3; assay: Cytotoxicity against human SK-BR-3 cells after 72 hrs by resazurin/resorufin-based fluorescence assay; assay type: functional, cell-based; settings: SK-BR-3, 72 h; procedure, shortened: as §1
[16] = biological target: T1, CDK2/Cyclin A2; assay: Inhibition of human CDK2/Cyclin A2 using PKTPKKAKKL as substrate by PK/LDH spectrophotometric analysis; assay type: protein-complex assay
[17] = Cytotoxicity against mouse GC-1 cells after 72 hrs by MTT assay; assay type: functional, cell-based; settings: GC-1, 72 h
Procedure, shortened: (§2)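 Cells kept in RPMI or DMEM with 10% FBS at 37 °C, 5% CO₂ and allowed to attach overnight; 72 h with increasing inhibitor concentrations; then 1 mg/mL MTT for 3 h, DMSO solubilisation, OD read at 540 nm. Testis lines had culture conditions adapted to them. Dose-response in triplicate, 9 concentrations between 0.02 and 100 μM, averaged.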

[18] = Cytotoxicity against mouse TM4 cells after 72 hrs by MTT assay; assay type: functional, cell-based; settings: TM4, 72 h; procedure, shortened: as §2
[19] = Cytotoxicity against mouse GC-2 cells after 72 hrs by MTT assay; assay type: functional, cell-based; settings: GC-2, 72 h; procedure, shortened: as §2
[20] = tested on: MDA-MB-468; assay: Cytotoxicity against human MDA-MB-468 cells after 72 hrs by MTT assay; assay type: functional, cell-based; settings: MDA-MB-468, 72 h; procedure, shortened: as §2

SMILES: Nc1nc(Nc2ccc(S(N)(=O)=O)cc2)sc1C(=O)c1ccc(S(N)(=O)=O)cc1
IC50 [1]: 70 nM
IC50 [2]: > 10 µM
IC50 [3]: > 10 µM
IC50 [4]: > 10 µM
IC50 [5]: > 10 µM
IC50 [6]: > 10 µM
IC50 [7]: > 10 µM
IC50 [8]: 7.2 µM
IC50 [9]: > 10 µM
IC50 [10]: > 10 µM
IC50 [11]: > 10 µM
IC50 [12]: 8.7 µM
IC50 [13]: > 10 µM
IC50 [14]: > 10 µM
IC50 [15]: > 10 µM

SMILES: C=CCNc1nc(N)c(C(=O)Nc2cc(C)no2)s1
IC50 [16]: > 100 µM

SMILES: Nc1nc(Nc2ccc(S(N)(=O)=O)cc2)sc1C(=O)c1cccc([N+](=O)[O-])c1
IC50 [1]: 70 nM
IC50 [17]: 22 µM
IC50 [18]: 4 µM
IC50 [19]: 20 µM

SMILES: C=CCNc1nc(N)c(C(=O)c2ccncc2)s1
IC50 [16]: 49 µM

SMILES: Nc1nc(Nc2ccc(S(N)(=O)=O)cc2)sc1C(=O)c1cccc(C(F)(F)F)c1
IC50 [1]: 570 nM

SMILES: NC(=O)c1sc(Nc2ccccc2)nc1N
IC50 [17]: > 60 µM
IC50 [18]: > 60 µM
IC50 [19]: > 60 µM
IC50 [16]: > 100 µM

SMILES: C=CCNc1nc(N)c(C(=O)c2ccc(OC)cc2)s1
IC50 [16]: 35 µM

SMILES: C=CCNc1nc(N)c(C(C)=O)s1
IC50 [16]: > 100 µM

SMILES: COc1cccc(C(=O)c2sc(Nc3ccc(S(N)(=O)=O)cc3)nc2N)c1
IC50 [1]: 100 nM

SMILES: Nc1nc(Nc2ccc(S(N)(=O)=O)cc2)sc1C(=O)c1ccc2ccccc2c1
IC50 [2]: > 10 µM
IC50 [3]: > 10 µM
IC50 [4]: > 10 µM
IC50 [5]: 5.9 µM
IC50 [6]: 9.7 µM
IC50 [7]: 5.3 µM
IC50 [8]: 7.9 µM
IC50 [9]: 4.3 µM
IC50 [10]: > 10 µM
IC50 [12]: 4.5 µM
IC50 [13]: 4.8 µM
IC50 [14]: 3.7 µM
IC50 [15]: 6.1 µM
IC50 [20]: 5.5 µM
IC50 [16]: 82 µM

SMILES: Nc1nc(Nc2ccccc2)sc1C(=O)c1cc(C(F)(F)F)cc(C(F)(F)F)c1
IC50 [16]: > 100 µM

SMILES: Nc1nc(NC2CCCCC2)sc1C(=O)c1cccnc1
IC50 [1]: 380 nM
IC50 [20]: 3.1 µM

SMILES: COC(=O)c1ccccc1C(=O)c1sc(Nc2ccc(S(N)(=O)=O)cc2)nc1N
IC50 [16]: 32 µM

SMILES: C=CCNc1nc(N)c(C(=O)c2ccc(C)cc2)s1
IC50 [16]: 37 µM

SMILES: CN(C)/C=C/C(=O)c1sc(Nc2ccc(S(N)(=O)=O)cc2)nc1N
IC50 [16]: > 100 µM

SMILES: Nc1nc(Nc2ccccc2)sc1C(=O)c1cccc(Cl)c1
IC50 [16]: 99 µM

SMILES: CCOC(=O)c1sc(Nc2ccccc2)nc1N
IC50 [16]: > 100 µM

SMILES: C=CCNc1nc(N)c(C(=O)c2ccc(F)cc2)s1
IC50 [16]: > 100 µM

SMILES: C=CCNc1nc(N)c(C(=O)c2ccc(Cl)cc2)s1
IC50 [16]: > 100 µM

Now from value to compound, other results behind:

IC50 [16]: 15 µM
SMILES: C=C(C)CNc1nc(N)c(C(=O)c2ccccc2)s1

IC50 [16]: 7.8 µM
SMILES: Nc1nc(Nc2cccc(S(N)(=O)=O)c2)sc1C(=O)c1cccnc1

IC50 [16]: 4 µM
SMILES: Nc1nc(Nc2ccc(C(=O)O)cc2)sc1C(=O)c1cccnc1

IC50 [16]: 1.5 µM
SMILES: Nc1nc(Nc2ccc(S(N)(=O)=O)cc2)sc1C(=O)c1cccc(O)c1

IC50 [16]: 4.8 µM
SMILES: NC(=O)c1sc(Nc2ccc(S(N)(=O)=O)cc2)nc1N

IC50 [16]: 3.1 µM
SMILES: COc1cccc(C(=O)c2sc(Nc3ccccc3)nc2N)c1

IC50 [16]: 3.5 µM
SMILES: Nc1nc(Nc2ccc(S(N)(=O)=O)cc2)sc1C(=O)C1CCCCC1

IC50 [16]: 15 µM
SMILES: Nc1nc(Nc2ccc(S(N)(=O)=O)cc2)sc1C(=O)c1cccc(Cl)c1

IC50 [16]: 5.7 µM
SMILES: Nc1nc(Nc2cccc(F)c2)sc1C(=O)c1ccccc1

IC50 [16]: 1.4 µM
SMILES: Nc1nc(Nc2ccccc2)sc1C(=O)c1ccc(F)cc1
IC50 [17]: 16 µM
IC50 [18]: 14 µM
IC50 [19]: 17 µM

IC50 [16]: 5 µM
SMILES: C=CCNc1nc(N)c(C(=O)c2ccc3ccccc3c2)s1

IC50 [16]: 3.5 µM
SMILES: CC(C)(C)OC(=O)N1CCC(Nc2nc(N)c(C(=O)c3cccnc3)s2)CC1

IC50 [16]: 8.8 µM
SMILES: Nc1ccc(C(=O)c2sc(Nc3ccc(S(N)(=O)=O)cc3)nc2N)cc1

IC50 [16]: 2 µM
SMILES: CC(C)Nc1nc(N)c(C(=O)c2ccccc2)s1
